The results in this text go back to ChEMBL document CHEMBL1149338, “Synthesis and in vitro evaluation of salvinorin A analogues: effect of configuration at C(2) and substitution at C(18)” (Bioorg Med Chem Lett, 2006).

Molecules are shown by their SMILES.

Experiment [1] addresses T1, Kappa-type opioid receptor (Homo sapiens, UniProt P41145). Kind of experiment: Inhibition of [3H]diprenorphine binding to human KOR expressed in CHO cells. It counts as cell-based. The essentials: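 Affinity: membranes from CHO cells stably transfected with human κ-opioid receptor; competitive inhibition of [3H]diprenorphine binding; Ki values; mean of at least three independent experiments, each in duplicate.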

Experiment [2] deals with T1, Kappa-type opioid receptor. The experiment can be described thus: Enhancement of [35S]GTP-gamma-S binding to human KOR expressed in CHO cells. It counts as functional, cell-based.
Experiment [3] deals with T1, Kappa-type opioid receptor. Kind of experiment: Enhancement of [35S]GTP-gamma-S binding to human KOR expressed in CHO cells relative to U50,488H. It counts as functional, cell-based.
The target of experiment [4] is T1, Kappa-type opioid receptor. Kind of experiment: Enhancement of [35S]GTP-gamma-S binding to human KOR expressed in CHO cells relative to U50,488H at 10 uM. The experiment is classed as functional, cell-based.

T1 sequence (P41145 whole entry): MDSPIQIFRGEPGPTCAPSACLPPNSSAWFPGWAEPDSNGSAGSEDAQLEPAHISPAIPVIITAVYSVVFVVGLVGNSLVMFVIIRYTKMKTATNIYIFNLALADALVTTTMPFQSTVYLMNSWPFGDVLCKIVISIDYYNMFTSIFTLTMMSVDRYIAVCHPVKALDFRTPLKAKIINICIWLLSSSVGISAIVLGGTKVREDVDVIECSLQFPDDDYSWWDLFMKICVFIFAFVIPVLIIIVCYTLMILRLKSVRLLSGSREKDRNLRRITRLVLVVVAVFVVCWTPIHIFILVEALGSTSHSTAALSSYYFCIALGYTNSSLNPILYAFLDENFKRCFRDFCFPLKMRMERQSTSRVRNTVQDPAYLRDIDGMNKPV

In turn, `CN[C@H]1C[C@@H](C(=O)OC)[C@]2(C)CC[C@H]3C(=O)O[C@H](c4ccoc4)C[C@]3(C)[C@H]2C1=O` registered a Ki in experiment [1] of 328 nM. The concentration giving a half-maximal response (EC50) in experiment [2] turned out to be 825 nM. The Efficacy in experiment [3] was 82%. For the compound `CCNC[C@@H]1C[C@H](OC(C)=O)C(=O)[C@@H]2C3(C)C[C@@H](c4ccoc4)OC[C@H]3C(=O)C[C@@]12C` (stereo partly drawn), the Ki in experiment [1] is > 10000 nM. In experiment [1], `CCC(=O)O[C@@H]1C[C@@H](C(=O)OC)[C@]2(C)CC[C@H]3C(=O)O[C@H](c4ccoc4)C[C@]3(C)[C@H]2C1=O` came in with a Ki of 641 nM. Turning to `CC(=O)O[C@H]1C[C@@H](CN(C)C)[C@]2(C)CC(=O)[C@H]3CO[C@H](c4ccoc4)CC3(C)[C@H]2C1=O` (stereo partly drawn), the Ki in experiment [1] was > 10000 nM. The compound `COC(=O)[C@@H]1C[C@@H](NC(C)=O)C(=O)[C@H]2[C@@]1(C)CC[C@H]1C(=O)O[C@H](c3ccoc3)C[C@]21C` returned an inhibition constant Ki in experiment [1] of 332 nM. Also, the EC50 in experiment [2] is 339 nM. For `CCN[C@H]1C[C@@H](C(=O)OC)[C@]2(C)CC[C@H]3C(=O)O[C@H](c4ccoc4)C[C@]3(C)[C@H]2C1=O` the same measures were 65.2 nM and 72.8 nM. The compound `CCC(=O)N(CC)[C@@H]1C[C@@H](C(=O)OC)[C@]2(C)CC[C@H]3C(=O)O[C@H](c4ccoc4)C[C@]3(C)[C@H]2C1=O` yielded an inhibition constant Ki in experiment [1] of 376 nM. The EC50 in experiment [2] is 857 nM. Also, the Efficacy in experiment [3] came to 96%. In experiment [1], `CCC(=O)N(C)[C@H]1C[C@@H](C(=O)OC)[C@]2(C)CC[C@H]3C(=O)O[C@H](c4ccoc4)C[C@]3(C)[C@H]2C1=O` gave an inhibition constant (Ki) of 1.6 nM. The concentration for a half-maximal effect (EC50) in experiment [2] was found to be 0.75 nM.

The compound `COC[C@@H]1C[C@H](OC(C)=O)C(=O)[C@@H]2C3(C)C[C@@H](c4ccoc4)OC[C@H]3C(=O)C[C@@]12C` (stereo partly drawn) came in with an inhibition constant (Ki) in experiment [1] of 769 nM. Moreover, in experiment [4], the Efficacy was 70%. For `CNC[C@@H]1C[C@H](OC(C)=O)C(=O)[C@@H]2C3(C)C[C@@H](c4ccoc4)OC[C@@H]3C(=O)C[C@@]12C` (stereo partly drawn), the Ki in experiment [1] was > 10000 nM. `COC(=O)[C@@H]1C[C@@H](NC(C)C)C(=O)[C@H]2[C@@]1(C)CC[C@H]1C(=O)O[C@H](c3ccoc3)C[C@]21C` yielded a Ki in experiment [1] of 2.3 nM. Besides, the half-maximal effective concentration (EC50) in experiment [2] was 7.2 nM. Turning to `CNC[C@@H]1C[C@H](OC(C)=O)C(=O)[C@@H]2C3(C)C[C@@H](c4ccoc4)OC[C@H]3C(=O)C[C@@]12C` (stereo partly drawn), in experiment [1], the inhibition constant Ki is > 10000 nM. Turning to `CC(=O)O[C@H]1C[C@@H](C(=O)N(C)C)[C@]2(C)CC[C@H]3C(=O)O[C@H](c4ccoc4)C[C@]3(C)[C@H]2C1=O`, the Ki in experiment [1] was > 10000 nM. Consider `CCC(=O)N[C@H]1C[C@@H](C(=O)OC)[C@]2(C)CC[C@H]3C(=O)O[C@H](c4ccoc4)C[C@]3(C)[C@H]2C1=O`, for which the inhibition constant Ki in experiment [1] turned out to be 374 nM. Further, the EC50 in experiment [2] amounted to 444 nM. Moreover, the Efficacy in experiment [3] was determined as 109%. On to `COC(=O)[C@@H]1C[C@@H](N(C)C(C)=O)C(=O)[C@H]2[C@@]1(C)CC[C@H]1C(=O)O[C@H](c3ccoc3)C[C@]21C`, for which, in experiment [3], the Efficacy was 106%. `COC(=O)[C@@H]1C[C@H](N(C)C(C)=O)C(=O)[C@H]2[C@@]1(C)CC[C@H]1C(=O)O[C@H](c3ccoc3)C[C@]21C`: affinity in experiment [1] was put at a Ki of 3.2 nM. Moreover, the 50% effective concentration (EC50) in experiment [2] stood at 2.4 nM. For the same compound, the Efficacy in experiment [3] was 103%.

The compound `CNC(=O)[C@@H]1C[C@H](OC(C)=O)C(=O)[C@H]2[C@@]1(C)CC[C@H]1C(=O)O[C@H](c3ccoc3)C[C@]21C` registered an inhibitory constant (Ki) in experiment [1] of 1390 nM. In experiment [4], the Efficacy turned out to be 71%. For the compound `CC(=O)O[C@H]1C[C@@H](C(=O)N(C)C)[C@]2(C)CC[C@@H]3C(=O)O[C@H](c4ccoc4)C[C@]3(C)[C@H]2C1=O`, the Ki in experiment [1] was > 10000 nM. In the case of `COC(=O)[C@@H]1C[C@@H](N)C(=O)[C@H]2[C@@]1(C)CC[C@H]1C(=O)O[C@H](c3ccoc3)C[C@]21C`, in experiment [1], the inhibition constant (Ki) came to 223 nM. Besides, the concentration giving a half-maximal response (EC50) in experiment [2] turned out to be 1370 nM. In addition, the Efficacy in experiment [3] came out at 84%.

Take `CC(=O)O[C@H]1C[C@@H](CO)[C@]2(C)CC(=O)[C@@H]3CO[C@H](c4ccoc4)CC3(C)[C@H]2C1=O` (stereo partly drawn): in experiment [1], the inhibitory constant (Ki) is > 10000 nM.

For `CCN(C(C)=O)[C@@H]1C[C@@H](C(=O)OC)[C@]2(C)CC[C@H]3C(=O)O[C@H](c4ccoc4)C[C@]3(C)[C@H]2C1=O`, the Ki in experiment [1] came to 240 nM. In addition, in experiment [2], the concentration giving a half-maximal response (EC50) came to 641 nM. For the same compound, the Efficacy in experiment [3] turned out to be 95%. In the case of `CCNC[C@@H]1C[C@H](OC(C)=O)C(=O)[C@@H]2C3(C)C[C@@H](c4ccoc4)OC[C@@H]3C(=O)C[C@@]12C` (stereo partly drawn), the Ki in experiment [1] is > 10000 nM. For `CCC(=O)N(C)[C@@H]1C[C@@H](C(=O)OC)[C@]2(C)CC[C@H]3C(=O)O[C@H](c4ccoc4)C[C@]3(C)[C@H]2C1=O`, the affinity in experiment [1], expressed as Ki, was 6.9 nM. The EC50 in experiment [2] was determined as 12.6 nM. In the case of `CCNC(=O)[C@@H]1C[C@H](OC(C)=O)C(=O)[C@H]2[C@@]1(C)CC[C@H]1C(=O)O[C@H](c3ccoc3)C[C@]21C`, the inhibition constant (Ki) in experiment [1] is > 10000 nM.

Regarding `CC(=O)O[C@H]1C[C@@H](CO)[C@]2(C)CC(=O)[C@H]3CO[C@H](c4ccoc4)CC3(C)[C@H]2C1=O` (stereo partly drawn), the inhibition constant (Ki) in experiment [1] is 1000 nM. Besides, the Efficacy in experiment [4] worked out at 68%.

For `CC(=O)O[C@H]1C[C@@H](CN(C)C)[C@]2(C)CC(=O)[C@@H]3CO[C@H](c4ccoc4)CC3(C)[C@H]2C1=O` (stereo partly drawn), the inhibition constant (Ki) in experiment [1] is > 10000 nM. In the case of `CNC(=O)[C@@H]1C[C@H](OC(C)=O)C(=O)[C@@H]2[C@@]3(C)C[C@@H](c4ccoc4)OC(=O)[C@H]3CC[C@]21C`, in experiment [1], the Ki was > 1000 nM. For `COC(=O)[C@@H]1C[C@H](NC(C)=O)C(=O)[C@H]2[C@@]1(C)CC[C@H]1C(=O)O[C@H](c3ccoc3)C[C@]21C`, the inhibition constant (Ki) in experiment [1] was 149 nM. Further, in experiment [2], the EC50 was determined as 188 nM.

In the case of `CCC(=O)N[C@@H]1C[C@@H](C(=O)OC)[C@]2(C)CC[C@H]3C(=O)O[C@H](c4ccoc4)C[C@]3(C)[C@H]2C1=O`, the affinity in experiment [1], expressed as Ki, was 117 nM. Further, the concentration for a half-maximal effect (EC50) in experiment [2] came to 718 nM. In addition, in experiment [3], the Efficacy worked out at 102%. In experiment [1], `CCCC(=O)O[C@@H]1C[C@@H](C(=O)OC)[C@]2(C)CC[C@H]3C(=O)O[C@H](c4ccoc4)C[C@]3(C)[C@H]2C1=O` returned an inhibitory constant (Ki) of 665 nM.

Take `CCN(C(C)=O)[C@H]1C[C@@H](C(=O)OC)[C@]2(C)CC[C@H]3C(=O)O[C@H](c4ccoc4)C[C@]3(C)[C@H]2C1=O`: the inhibitory constant (Ki) in experiment [1] was found to be 27.6 nM. Moreover, the half-maximal effective concentration (EC50) in experiment [2] was determined as 25.2 nM. In experiment [3], the Efficacy worked out at 104%. `COC(=O)[C@@H]1C[C@H](N(C)C)C(=O)[C@H]2[C@@]1(C)CC[C@H]1C(=O)O[C@H](c3ccoc3)C[C@]21C`: the Ki in experiment [1] was found to be 168 nM. For the same compound, in experiment [2], the EC50 came out at 240 nM. Besides, the Efficacy in experiment [3] turned out to be 110%. As to `COC(=O)[C@@H]1C[C@@H](OC)C(=O)[C@H]2[C@@]1(C)CC[C@H]1C(=O)O[C@H](c3ccoc3)C[C@]21C`, the Ki in experiment [1] was > 10000 nM. Turning to `CCNC(=O)[C@@H]1C[C@H](OC(C)=O)C(=O)[C@@H]2[C@@]3(C)C[C@@H](c4ccoc4)OC(=O)[C@H]3CC[C@]21C`, the Ki in experiment [1] is > 10000 nM. As to `COC(=O)[C@@H]1C[C@H](OC(C)=O)C(=O)[C@@H]2[C@@]3(C)C[C@@H](c4ccoc4)OC(=O)[C@H]3CC[C@]21C`, the Efficacy in experiment [3] stood at 88%. As for `CCO[C@@H]1C[C@@H](C(=O)OC)[C@]2(C)CC[C@H]3C(=O)O[C@H](c4ccoc4)C[C@]3(C)[C@H]2C1=O`, the Ki in experiment [1] was > 10000 nM. As for `COC(=O)[C@@H]1C[C@H](NC(C)C)C(=O)[C@H]2[C@@]1(C)CC[C@H]1C(=O)O[C@H](c3ccoc3)C[C@]21C`, in experiment [1], affinity was put at a Ki of 17.6 nM. Also, the EC50 in experiment [2] turned out to be 18.9 nM.

Take `CCC(=O)N(CC)[C@H]1C[C@@H](C(=O)OC)[C@]2(C)CC[C@H]3C(=O)O[C@H](c4ccoc4)C[C@]3(C)[C@H]2C1=O`: the affinity in experiment [1], expressed as Ki, was 38.1 nM. Also, the half-maximal effective concentration (EC50) in experiment [2] turned out to be 37.2 nM. Moreover, in experiment [3], the Efficacy was found to be 100%.
